From PubChem
MPTP inh = inhibitors of mitochondrial permeability transition pore; isolated mouse mitochondria, Ca2+ swelling absorbance, 30 min; inhibition, % at 10 µM; 360,000 compounds, 1.4% hits; AID 602449;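 active means inhibition of 50% or more, scaled per plate between neutral and stimulator controls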;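 further: 0% = DMSO wells given calcium and 100% = 1 mM EGTA wells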
GRIN3A LBD mod = modulators (binders) of human NR3A ligand-binding domain. NR3A LBD differential scanning fluorimetry, Tm shift; 0% = protein alone, 100% = glycine-bound protein. Tm shift relative to glycine control, % at 25 µM. 340,000 compounds, 2.5% hits;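 active means melting temperature shift of at least 10% of the positive control shift, at one fixed dose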
EBV gp42 inh = blocks Epstein-Barr virus glycoprotein 42 binding. Q1HVG2. inhibition, % (tested at 21.74 µM). Fluorescence polarization binding assay, mP read-out. 220,000 compounds, 0.42% hits; in the data active means inhibition above about 50%
Target sequence (Q1HVG2 whole entry, looked up): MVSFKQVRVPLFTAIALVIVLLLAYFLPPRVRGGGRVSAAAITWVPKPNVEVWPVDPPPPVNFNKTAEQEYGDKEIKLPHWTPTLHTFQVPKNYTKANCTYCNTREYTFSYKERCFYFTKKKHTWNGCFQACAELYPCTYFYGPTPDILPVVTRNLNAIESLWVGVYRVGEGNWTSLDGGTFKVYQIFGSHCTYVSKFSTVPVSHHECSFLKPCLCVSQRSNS
Tb MetRS inh = blocks T. brucei methionyl-tRNA synthetase activity; AID 624268; purified T. brucei MetRS, ATP depletion, Kinase-Glo luminescence; inhibition, % at 11.9 µM; 360,000 compounds, 0.4% hits;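 active means inhibition above a per-plate cutoff of the control wells' mean inhibition plus 3 SD, cut at about 5.5% in these data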;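 further: 0% = DMSO wells median and 100% = median of wells with control inhibitor compound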
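Dosing: 11.9 µM compound single dose, 0.9% DMSO; Assay system: purified T. brucei MetRS enzyme; Measured by: Kinase-Glo luciferase luminescence reporting remaining unconsumed ATP; Schedule: 15 min plus 2 h at 25 °C.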
CHOP inh = inhibitors of CHOP induction in ER stress response; CHO-K1 CHOP-promoter luciferase, tunicamycin-induced, 15-18 h; inhibition, % at 10 µM; 220,000 compounds, 3.8% hits;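 active means compounds that reduced the stress-induced luciferase reporter signal by more than about 70% of percent inhibition, limit read from the data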;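 further: 0% = tunicamycin plus vehicle and 100% = wells without tunicamycin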
WT yeast gro inh = growth inhibition of WT yeast, mitochondrial fusion screen; 190,000 compounds, 2.1% hits; AID 1362; inhibition, % at 10 µM; mitochondrial fusion phenotypic screen, WT strain; in the data active means inhibition above about 58%; tested in S. cerevisiae
The depositor's hits bear a star. This is a sample that favours compounds with a hit; in the whole collection about 6.4% have one here.

Results for Cc1ccc(C2=N/C(=C/N3CCOCC3)C(=O)O2)cc1 ?
MPTP inh: -1.0; GRIN3A LBD mod: -0.9; EBV gp42 inh: -11.7; Tb MetRS inh: -0.2; CHOP inh: 5.1; WT yeast gro inh: 5.8

How did Cc1ccccc1CC1(CO)CCCN(C(=O)CCC(=O)c2ccccc2)C1 (stereo not drawn) do in these assays?
MPTP inh: 4.3; GRIN3A LBD mod: -0.7; EBV gp42 inh: 6.0; Tb MetRS inh: -0.2; CHOP inh: 4.7; WT yeast gro inh: 18.4

How did CCNc1nc(NCC)n2c(SC(C(=O)Nc3cc(Cl)cc(Cl)c3)c3ccccc3)nnc2n1 (stereo not drawn) do in these assays?
MPTP inh: 4.9; GRIN3A LBD mod: 11.1*; EBV gp42 inh: -1.1; Tb MetRS inh: -0.4; CHOP inh: 89.8*; WT yeast gro inh: -11.0

Results for Cc1ccc(-c2cc(C(=O)N3CCCc4ccccc43)no2)cc1 ?
MPTP inh: 1.4; GRIN3A LBD mod: -1.7; EBV gp42 inh: 7.5; Tb MetRS inh: -0.7; CHOP inh: -22.8; WT yeast gro inh: 64.4*

What do the screens show for `O=C(COC(=O)CC(c1ccccc1)c1ccccc1)Nc1ccc(F)c(F)c1`?
EBV gp42 inh: -2.4; CHOP inh: 8.9; WT yeast gro inh: 58.7*

How did COc1ccc2oc(=N)c(C(=O)Nc3ccc(C)cc3)cc2c1 do in these assays?
MPTP inh: 3.6; GRIN3A LBD mod: -1.3; Tb MetRS inh: -0.5

How did Cc1[nH]c2c(C)cccc2c1CCNS(=O)(=O)c1cccc([N+](=O)[O-])c1 do in these assays?
MPTP inh: -1.1; GRIN3A LBD mod: 30.2*; EBV gp42 inh: -0.1; Tb MetRS inh: -0.2; CHOP inh: -2.5; WT yeast gro inh: 5.4

Results for O=c1[nH]c(SCc2ccccc2Cl)nc2c1cnn2-c1ccccc1 ?
MPTP inh: 2.5; GRIN3A LBD mod: -11.3; EBV gp42 inh: -21.4; Tb MetRS inh: -0.2; CHOP inh: 95.8*; WT yeast gro inh: 3.5

What do the screens show for `O=c1[nH]c2ccc(Cl)cc2c(-c2ccccc2)c1CN1CCOCC1`?
MPTP inh: -2.0; GRIN3A LBD mod: -0.1; EBV gp42 inh: -24.7; Tb MetRS inh: -0.4; CHOP inh: -3.7; WT yeast gro inh: 7.2

How did COc1ccc(C)cc1-n1c(C)cc(C=O)c1C do in these assays?
MPTP inh: 4.0; GRIN3A LBD mod: -0.9; EBV gp42 inh: -11.6; Tb MetRS inh: 0.1; CHOP inh: 18.0; WT yeast gro inh: -3.6

What do the screens show for `C=CCN(CC=C)CCOc1cccc2ccccc12`?
MPTP inh: 0.2; GRIN3A LBD mod: 12.2*; EBV gp42 inh: -6.3; Tb MetRS inh: -0.7; CHOP inh: 75.5*; WT yeast gro inh: 1.8

What do the screens show for `COC(=O)[C@]1(Sc2ccc(C)cc2)CC(=O)N[C@@H]1c1ccco1`?
MPTP inh: -0.4; Tb MetRS inh: -1.2

Results for CCSCC1COC(c2cccn2Cc2ccc(C)cc2)=N1 (stereo not drawn) ?
MPTP inh: 2.5; GRIN3A LBD mod: 1.5; EBV gp42 inh: -27.1; Tb MetRS inh: -0.8; CHOP inh: 76.5*; WT yeast gro inh: 1.6

Results for CC(C)COc1ccc(C(=O)OCCN2CCCCC2)cc1 ?
MPTP inh: -0.9; GRIN3A LBD mod: -4.2; Tb MetRS inh: -0.2

What do the screens show for `COc1cccc(OCCN2CCN(c3ncnc4c3cnn4-c3ccccc3)CC2)c1`?
MPTP inh: -0.9; GRIN3A LBD mod: -8.3; EBV gp42 inh: -8.5; Tb MetRS inh: -0.7; CHOP inh: 17.1; WT yeast gro inh: 58.5*

How did Cn1c(NCc2ccccc2)nc2cc(-c3ccccc3)sc2c1=O do in these assays?
MPTP inh: 0.8; Tb MetRS inh: -0.2

Results for COc1ccc(C(=O)Nc2ccc(S(=O)(=O)N3CCOCC3)cc2)cc1[N+](=O)[O-] ?
MPTP inh: 0.4; GRIN3A LBD mod: 34.7*; Tb MetRS inh: -0.8

What do the screens show for `CCOC(=O)c1cc(CC)sc1NC(=O)Cc1ccccc1`?
MPTP inh: 0.7; GRIN3A LBD mod: -1.1; EBV gp42 inh: -7.2; Tb MetRS inh: 0.1; CHOP inh: 85.3*; WT yeast gro inh: 23.7

Results for Cc1[nH]c(=O)[nH]c(=O)c1S(=O)(=O)N1CCN(c2ccccc2F)CC1 ?
MPTP inh: -2.3; GRIN3A LBD mod: -16.7; EBV gp42 inh: 61.3*; Tb MetRS inh: 0.3; CHOP inh: -11.8; WT yeast gro inh: -13.8
